Source: ChEMBL document CHEMBL1949657, “Chemical modification of the multitarget neuroprotective compound fisetin” (J Med Chem, 2012)
Activity calls are given as the source filed them.

Tests used:
HT-22 [1] = assay: Neuroprotective activity against glutamate-induced GSH loss in mouse HT22 cells assessed as intracellular GSH level at 1 to 10 uM after 24 hrs; assay type: functional, cell-based
Method in brief: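 HT22 cells given derivatives (1–10 μM) with 5 mM glutamate. After 24 h, cell extracts analysed for total intracellular GSH by chemical assay. Fisetin 10 μM as positive control. Tested twice; positives tested a third time.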

N9 = assay: Antiinflammatory activity in mouse N9 cells assessed as reduction of LPS-induced microglial activation at 1 to 10 uM measured as nitrite level after 24 hrs by Griess reagent-based assay; assay type: functional; set-up: scale not given: the % may be the effect or the level left
Method in brief: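 N9 microglia in DME with 7.5% DFCS, given 10 μg/ml LPS alone or with derivatives (1–10 μM) for 24 h. Medium spun to remove floating cells, then nitrite measured with Griess reagent, 10 min at room temperature, absorbance 550 nm. Fisetin 10 μM as positive control. Tested twice; positives tested a third time.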

HT-22 [2] = assay: Induction of Nrf2 expression in mouse HT22 cells from 1 to 4 hrs by immunoblotting; assay type: functional, cell-based
Method in brief: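 Nuclear extracts taken from untreated and derivative-treated cells at 1, 2 and 4 h. Equal protein run on 10% SDS-PAGE, blotted to nitrocellulose (Ponceau-S loading check). Probed with anti-Nrf2 (1/1000) and anti-β-actin, HRP secondary, chemiluminescence. Tested twice; positives tested a third time.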

HT-22 [3] = assay: Neuroprotective activity in mouse HT22 cells assessed as reduction in IAA-induced ischemia after 24 hrs by MTT assay; assay type: functional, cell-based; conditions: Mus musculus, HT-22, 24 h; read-out: EC50
Method in brief: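 HT22 cells seeded at 5×10^3/well. Next day switched to DMEM + 7.5% DFCS with 20 μM IAA ± derivative doses for 2 h, then IAA-free medium with derivative for 20 h. MTT 2.5 μg/ml for 4 h at 37 °C, solubilised in DMF/SDS pH 4.7, A570 read. Controls for compound toxicity and assay interference. EC50 from dose series; tested twice, third time if EC50 < 1 μM.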

[4] = Antioxidant activity against ABTS radical assessed as trolox equivalent after 4 mins by TEAC assay; assay type: functional
Method in brief: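 ABTS radical cation formed overnight with potassium persulfate and diluted to OD ~0.7 at 734 nm, then mixed with derivative in ethanol. Loss of A734 followed over 4 min. TEAC = slope of % absorbance inhibition vs concentration divided by the slope for Trolox.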

PC-12 = assay: Neurotrophic activity in rat PC12 cells assessed as neurite outgrowth at 1 to 10 uM after 24 hrs; assay type: functional, cell-based
Method in brief: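 PC12 cells in N2 medium given derivatives (1–10 μM) for 24 h, fisetin 10 μM as positive control. 100 cells counted in each of three fields. A cell scored positive with ≥1 neurite longer than one cell-body diameter. Tested twice; positives tested a third time.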

HT-22 [5] = assay: Ratio of fisetin EC50 to compound EC50 for neuroprotectivie activity in mouse HT22 cells; assay type: functional
Oryctolagus cuniculus = assay: Neuroprotective activity in New Zealand white rabbit small clot embolism model assessed as reduction in stroke-induced behavioural deficits at 50 mg/kg, iv administered 5 mins post-embolization measured after 24 hrs; assay type: functional, organism-based; set-up: dose 50 mg/kg, route intravenous

| SMILES | Activity (HT-22 [1]) | Activity (N9) | Activity (HT-22 [2]) | EC50 (HT-22 [3]) | Activity [4] | Activity (PC-12) | Ratio EC50 (HT-22 [5]) | EC50 (Oryctolagus cuniculus) |
| --- | --- | --- | --- | --- | --- | --- | --- | --- |
| Cc1cc2oc(-c3ccc(N4CCCC4)cc3)c(O)c(=O)c2cc1C | Active | 0% | inactive | 90 nM | 2.4 equiv | Active | – | – |
| Cc1cc(O)c(C(=O)/C=C/c2ccc(O)c(O)c2)cc1C | Active | 94% | Active | 50 nM | 2.7 equiv | Active | – | – |
| COc1ccc(-c2oc3cc(C)c(C)cc3c(=O)c2O)cc1O | inactive | 72% | – | 20 nM | 1.74 equiv | inactive | 10 | – |
| O=c1c(O)c(-c2ccc(N3CCCC3)c(O)c2)oc2c1ccc1ccccc12 | Active | 50% | inactive | 5 nM | 2.1 equiv | Active | 600 | – |
| COc1cc(-c2ccc(O)c(O)c2)nc2ccccc12 | Active | 85% | inactive | 40 nM | 0.36 equiv | inactive | 75 | – |
| Cc1cc2oc(-c3ccc(N(C)C)cc3)c(O)c(=O)c2cc1C | Active | 11% | inactive | 20 nM | 3 equiv | inactive | – | – |
| Cc1cc2oc(-c3ccc(N4CCCC4)c(O)c3)c(O)c(=O)c2cc1C | Active | 21% | inactive | 15 nM | 2.79 equiv | Active | – | – |
| COc1cc(-c2cc(=O)c3cc(C)c(C)cc3o2)ccc1O | inactive | 41% | – | 30 nM | 0.12 equiv | inactive | 10 | – |
| CN(C)c1ccc(-c2oc3c(ccc4ccccc43)c(=O)c2O)cc1 | Active | 0% | inactive | 40 nM | 0.93 equiv | inactive | – | – |
| COc1cc(-c2oc3cc(C)c(C)cc3c(=O)c2O)ccc1O | inactive | 77% | – | 40 nM | 1.89 equiv | inactive | 10 | – |
| O=C(/C=C/c1ccc(O)c(O)c1)c1ccc2ccccc2c1O | Active | 75% | Active | 80 nM | 2.8 equiv | Active | – | – |
| O=c1c(O)c(-c2ccc(O)c(O)c2)oc2cc(O)ccc12 [FISETIN] | Active | 80% | Active | 3000 nM | 3 equiv | Active | – | 2000 nM |
| Oc1ccc(-c2cc(OC3CCCC3)c3ccccc3n2)cc1O [CMS-121] | Active | 82% | inactive | 7 nM | 0.4 equiv | Active | – | – |
| O=c1c(O)c(-c2ccc(O)c(O)c2)oc2ccccc12 | Active | 80% | Active | 500 nM | 2 equiv | Active | 6 | – |
